TRPC4 block = blocks the mouse TRPC4 cation channel | Q9QUQ5 | HEK293 TRPC4beta/mu-opioid, DAMGO-evoked Fluo4 calcium flux; stronger effect = lower value | 300,000 tested, 0.39% active | AID 2247 | B-score at 10 µM;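 active = B-score over 3 SD under the library average, no early fluorescence shift, positive overall ratio signal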
Target sequence (Q9QUQ5 whole entry, looked up): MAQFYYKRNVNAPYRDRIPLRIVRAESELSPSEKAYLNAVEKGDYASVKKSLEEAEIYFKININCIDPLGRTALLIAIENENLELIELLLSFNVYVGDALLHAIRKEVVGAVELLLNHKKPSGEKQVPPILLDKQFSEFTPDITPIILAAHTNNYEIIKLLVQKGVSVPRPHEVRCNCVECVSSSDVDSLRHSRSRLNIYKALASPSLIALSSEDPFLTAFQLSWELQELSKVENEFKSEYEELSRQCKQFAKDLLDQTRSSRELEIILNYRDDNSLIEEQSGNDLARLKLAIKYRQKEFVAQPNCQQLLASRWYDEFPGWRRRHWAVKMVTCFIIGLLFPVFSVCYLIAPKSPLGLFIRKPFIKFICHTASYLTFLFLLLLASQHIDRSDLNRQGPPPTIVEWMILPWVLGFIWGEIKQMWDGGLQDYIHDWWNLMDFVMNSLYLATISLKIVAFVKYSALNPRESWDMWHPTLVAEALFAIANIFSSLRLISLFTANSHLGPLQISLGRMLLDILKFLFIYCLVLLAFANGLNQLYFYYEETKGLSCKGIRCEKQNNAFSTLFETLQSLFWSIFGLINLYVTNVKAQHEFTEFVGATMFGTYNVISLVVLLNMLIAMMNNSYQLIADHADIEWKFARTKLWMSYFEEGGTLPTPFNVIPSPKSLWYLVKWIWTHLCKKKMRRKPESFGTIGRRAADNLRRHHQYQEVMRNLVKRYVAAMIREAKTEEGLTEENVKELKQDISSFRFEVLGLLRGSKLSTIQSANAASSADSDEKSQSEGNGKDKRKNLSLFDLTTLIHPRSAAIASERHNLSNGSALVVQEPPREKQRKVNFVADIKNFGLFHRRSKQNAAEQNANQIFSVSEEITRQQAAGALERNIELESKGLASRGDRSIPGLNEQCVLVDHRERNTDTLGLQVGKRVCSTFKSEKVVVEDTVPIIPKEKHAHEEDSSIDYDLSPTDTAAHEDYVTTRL
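Assay system – HEK293 line stably carrying TRPC4beta and mu-opioid receptor · Doses – single dose · Detection – Fluo4 calcium-dye fluorescence, kinetic read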
TRPC6 inhibitor = inhibitors of mouse TRPC6 channel. Q61143. HEK293-TRPC6, membrane potential dye, ACh-evoked depolarization; stronger effect = lower value. B-score at 10 µM. 310,000 tested, 1.1% active. AID 2553;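 active = B-score under library mean minus 3 SD, initial fluorescence not abnormally high, positive integrated signal ratio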;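 note: B-score derived from integrated fluorescence ratio over the kinetic read; more negative B-score means stronger inhibition of depolarization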
TRPC6 act = activates the mouse TRPC6 cation channel; Q61143; HEK293-TRPC6 membrane potential dye fluorescence; stronger effect = higher value; B-score at 10 µM; 310,000 tested, 0.13% active;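 active = B-score of the integrated fluorescence ratio above library mean plus 3 SD, and starting fluorescence ratio within library mean plus 5 SD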;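 note: higher score means more depolarization so channel activation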
TRPC4 PAM = allosterically enhances the mouse TRPC4 cation channel. AID 2227. 310,000 tested, 0.42% active. HEK293 TRPC4beta/mu-opioid, DAMGO EC20, Fluo-4 Ca2+ flux; stronger effect = higher value. Q9QUQ5. B-score at 10 µM;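 active = B-score of calcium response area above 5 SD of library B-scores, with initial fluorescence ratio within 5 SD of library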
TRPC4 agonist = opens the mouse TRPC4 cation channel; AID 2237; HEK293 TRPC4beta/mu-opioid, Fluo4 calcium fluorescence; stronger effect = higher value; Q9QUQ5; 310,000 tested, 0.49% active; B-score at 10 µM;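 active = B-score above 5 SD of library B-scores, and initial fluorescence ratio not above library mean plus 5 SD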;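 note: positive B-score marks a calcium rise read as TRPC4 activation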
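Assay system: HEK293 stable line with TRPC4beta plus mu-opioid receptor; schedule: 45 min room-temperature Fluo4 loading, 110 s read; technique: kinetic Fluo4 calcium fluorescence; evaluation: integrated baseline-normalised fluorescence ratio, converted to per-well B score; controls: buffer (low) and maximal DAMGO (high)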
TRPC4 sel inh 2 = second selectivity test of TRPC6 inhibitors: effect on mouse TRPC4. shares compounds with TRPC6 inhibitor. HEK293 TRPC4/MOR, membrane potential dye fluorescence; channel activated by saturating DAMGO dose. inhibition, % at 10 µM. 920 tested, 42% active;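 active = compounds whose fluorescence signal differed from control wells by over 3 SD, either direction, in both duplicate plates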
TRPC4 spec = selectivity of TRPC6 inhibitors: effect on mouse TRPC4; shares compounds with TRPC6 inhibitor; HEK293 TRPC4/mu-opioid, membrane potential fluorescence; activity change, negative = inhibition, % at 10 µM; 920 tested, 61% active; AID 2777;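 active = rise or fall in signal beyond 3 SD of buffer-only wells in both replicate plates, either sign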;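 note: integrated kinetic ratio of fluorescence range over baseline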
HEK293 MPD ctr 2-1 = second counter-screen for TRPC6 inhibitors: parental HEK293 cells; 920 tested, 31% active; signal change vs control, % at 10 µM; parental HEK293 membrane potential dye fluorescence; maximal acetylcholine challenge after compound addition; shares compounds with TRPC6 inhibitor;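 active = membrane potential signal moving either way by over 3 SD of the maximum-effect control, in both duplicate plates, meaning non-specific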
HEK293 MPD ctr-1 = checks TRPC6 inhibitor effects in parental HEK293 cells; 920 tested, 60% active; membrane potential signal change, % at 10 µM; shares compounds with TRPC6 inhibitor; parental HEK293 membrane potential dye fluorescence;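 active = membrane potential signal shifting up or down by more than 3 SD of buffer-only wells, on both duplicate plates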
HEK293 MPD ctr-2 = checks TRPC6 modulator effects in parental HEK293 cells. membrane potential dye fluorescence. shares compounds with TRPC6 inhibitor. membrane potential signal change, % at 10 µM. 2,400 tested, 51% active;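 active = membrane potential signal moves up or down beyond 5 SD from buffer-only wells, on both duplicate plates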
HEK293 MPD ctr 2-2 = second check of TRPC6 modulator effects in parental HEK293 cells. shares compounds with TRPC6 inhibitor. membrane potential dye fluorescence; after compound, maximal acetylcholine stimulation. inhibition, % at 10 µM. 2,400 tested, 14% active. AID 488926;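 active = membrane potential signal drops by more than 5 SD from the mean control signal, in both duplicate plates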
TRPC4 ctr mod = tests whether TRPC6 modulators also affect mouse TRPC4 | shares compounds with TRPC6 inhibitor | HEK293 TRPC4/mu-opioid, membrane potential fluorescence | percent change from control (negative = decrease, positive = increase), % at 10 µM | 2,400 tested, 69% active | AID 488927;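 active = membrane potential signal moved up or down beyond 5 SD of buffer control wells, in both duplicate plates, actives on both sides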
TRPC4 ctr inh 2 = mouse TRPC4 off-target activity of TRPC6 modulators, second screen. shares compounds with TRPC6 inhibitor. HEK293 TRPC4/mu-opioid, membrane potential dye fluorescence; stimulated with maximal-effect DAMGO. inhibition, % at 10 µM. 2,400 tested, 55% active. AID 488928;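 active = drop in membrane potential signal beyond 5 SD of the control wells in both duplicate plates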;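 note: TRPC4 counter screen for TRPC6 hits run under conditions tuned for TRPC6 not TRPC4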
TRPC6 inh conf = confirmation of mouse TRPC6 inhibitors; shares compounds with TRPC6 inhibitor; HEK293-TRPC6, membrane potential dye, ACh-evoked depolarization; inhibition, % at 10 µM; 3,300 tested, 43% active; AID 488960;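 active = fluorescence ratio falls more than 5 SD below the full-stimulation control mean, in both duplicate runs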;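 note: integrated fluorescence ratio of peak minus minimum over baseline after agonist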
TRPC6 act conf = mouse TRPC6 activator confirmation | shares compounds with TRPC6 inhibitor | HEK293-TRPC6 membrane potential dye fluorescence, FDSS | activation, % at 10 µM | 2,800 tested, 11% active;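 active = ratio signal rise beyond 5 SD above unstimulated control wells' mean, seen in both duplicate runs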
Of the large screens only hits and unclear results are named; the others gave an inactive call (follow-up assays come after a bar, where shown). Most compounds without a hit are left out; they make up all but 2.3% or so of the library.

CCCCCC[N+](C)(C)CC/C=C1/c2ccccc2Sc2ccc(Cl)cc21	TRPC4 block -7, TRPC6 inhibitor -6.6 | TRPC4 sel inh 2 inactive | TRPC4 spec inactive | HEK293 MPD ctr 2-1 inactive | HEK293 MPD ctr-1 inactive | TRPC6 inh conf 78% | TRPC6 act conf inactive
Cc1ccc(NC(=O)CCC(=O)c2cccs2)cc1F	none
COC1c2ccccc2C(=O)N1CCc1ccc(Cl)cc1 (stereo unspecified)	none
O=C(CN1CCN(c2ccccc2F)CC1)NC(=O)NCc1ccccc1	TRPC6 inhibitor -5.1 | HEK293 MPD ctr-2 inactive | HEK293 MPD ctr 2-2 inactive | TRPC4 ctr mod inactive | TRPC4 ctr inh 2 inactive | TRPC6 inh conf inactive | TRPC6 act conf inactive
COCCCNc1nc(-c2ccncc2)nc2ccccc12	none
CCOC(=O)c1nc2cc3n(c(C)c-2c1C)C(C)C(CC)=C3C (stereo unspecified)	TRPC6 inhibitor -6.5 | HEK293 MPD ctr-2 158% | HEK293 MPD ctr 2-2 174% | TRPC4 ctr mod 24% | TRPC4 ctr inh 2 34% | TRPC6 inh conf 52% | TRPC6 act conf inactive
Cc1cccn2c(=O)c3cc(C(=O)NCCN4CCOCC4)c(=N)n(Cc4ccc(F)cc4)c3nc12	TRPC6 inhibitor -5.6 | HEK293 MPD ctr-2 inactive | HEK293 MPD ctr 2-2 94% | TRPC4 ctr mod inactive | TRPC4 ctr inh 2 inactive | TRPC6 inh conf inactive | TRPC6 act conf inactive
Cc1ccc2nc(NCc3ccccc3)[nH]c2c1	TRPC4 block -5, TRPC6 inhibitor -6.5 | HEK293 MPD ctr-2 inactive | HEK293 MPD ctr 2-2 inactive | TRPC4 ctr mod inactive | TRPC4 ctr inh 2 98% | TRPC6 inh conf 49% | TRPC6 act conf inactive
Cc1cc(Cl)ccc1C(=O)C1CCCN(C(=O)c2cnsn2)C1 (stereo unspecified)	TRPC6 inhibitor -6.74 | TRPC4 sel inh 2 inactive | TRPC4 spec 26.3% | HEK293 MPD ctr 2-1 inactive | HEK293 MPD ctr-1 17.9% | TRPC6 inh conf inactive
Cc1cccn2c(=O)c3cc(C(=O)NCCN4CCOCC4)c(=N)n(CCN4CCOCC4)c3nc12	TRPC6 inhibitor -7 | TRPC4 sel inh 2 72% | TRPC4 spec 0.8% | HEK293 MPD ctr 2-1 -124% | HEK293 MPD ctr-1 inactive | TRPC6 inh conf 66% | TRPC6 act conf inactive
CCOC(=O)N1CCC(N(C(=O)Nc2ccc(Cl)c(Cl)c2)C(C)CC)CC1 (stereo unspecified)	TRPC6 inhibitor -6.4 | HEK293 MPD ctr-2 inactive | HEK293 MPD ctr 2-2 inactive | TRPC4 ctr mod inactive | TRPC4 ctr inh 2 inactive | TRPC6 inh conf inactive | TRPC6 act conf inactive
CCOC(=O)C1CCN(c2cc(C)nc3ccc(OC)cc23)CC1	TRPC6 inhibitor -8.94 | HEK293 MPD ctr-2 -235.5% | HEK293 MPD ctr 2-2 85.0% | TRPC4 ctr mod -36.5% | TRPC4 ctr inh 2 69.5% | TRPC6 inh conf 86.5% | TRPC6 act conf inactive
COc1ccccc1N1CCN(C2CCCCC2NS(=O)(=O)c2ccc(Cl)cc2)CC1 (stereo unspecified)	none
Cc1nc(-c2ccc(F)cc2)c(CC(=O)N(C)CC(=O)Nc2ccc(Br)cc2C)s1	none
COC(=O)/C=C1/SC(=NC(=O)c2ccccc2)NC1=O	none
Clc1ccc(CN2C3=NCCCN3c3ccccc32)cc1	none
CCCSc1nnc(CNS(=O)(=O)c2ccc(C)cc2)n1C	none
O=C(C[n+]1cc(-c2ccc(F)cc2)n2c1CCC2)N1c2ccccc2Sc2ccccc21	TRPC6 inhibitor -7.9 | HEK293 MPD ctr-2 inactive | HEK293 MPD ctr 2-2 inactive | TRPC4 ctr mod inactive | TRPC4 ctr inh 2 inactive | TRPC6 inh conf 70% | TRPC6 act conf inactive
COc1ccc(Nc2nc(N3CCCCC3)c3ccccc3n2)cc1	TRPC6 inhibitor -7.5 | TRPC4 sel inh 2 inactive | TRPC4 spec inactive | HEK293 MPD ctr 2-1 inactive | HEK293 MPD ctr-1 inactive | TRPC6 inh conf inactive | TRPC6 act conf inactive
CCCN1C=CC(=CC=C(C#N)C#N)C=C1	none
C=CCn1c(SCC(=O)N(CCOC)c2c(N)n(CCCC)c(=O)[nH]c2=O)nnc1-c1ccc(Cl)cc1	none
CCN(CC)c1ccc(-c2nc3cnccc3n2C)cc1	TRPC6 inhibitor -5.9 | HEK293 MPD ctr-2 -170.0% | HEK293 MPD ctr 2-2 inactive | TRPC4 ctr mod -30.5% | TRPC4 ctr inh 2 33.5% | TRPC6 inh conf inactive | TRPC6 act conf inactive
O=[N+]([O-])c1cc(/C=N/n2cnnc2)ccc1N1CCCC1	TRPC6 inhibitor -5.2 | HEK293 MPD ctr-2 -76% | HEK293 MPD ctr 2-2 inactive | TRPC4 ctr mod -15% | TRPC4 ctr inh 2 inactive | TRPC6 inh conf inactive | TRPC6 act conf inactive
CCc1ccc(S(=O)(=O)/N=C2\C=C(Nc3ccc(C(=O)O)cc3)C(=O)c3ccccc32)cc1	TRPC6 inhibitor -6.9 | HEK293 MPD ctr-2 -120% | HEK293 MPD ctr 2-2 inactive | TRPC4 ctr mod -26% | TRPC4 ctr inh 2 68% | TRPC6 inh conf 36% | TRPC6 act conf inactive
CC(NC(=O)/C(C#N)=C/c1ccc(C(=O)O)cc1)c1ccccc1 (stereo unspecified)	none

Screening data as filed in PubChem.
